Assay outcomes (PubChem BioAssay)
MEKK3 PB1 HTS: modulators (inhibitors or enhancers) of MEK5 binding to human MEKK3 PB1 domain; Q99759; bead-based flow cytometry, Alexa488-MEK5 binding to MEKK3; actives lie on both sides; 0 = blocked by unlabeled MEK5, 100 = vehicle; binding response (% of control), % at 10 µM; hit rate 1.4% among 290,000; AID 1529;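 active = binding response more than 3 SD above or below the average of its plate-row segment, actives on both sides; inconclusive = wells at one plate position flagged as instrument error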;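 note: Alexa488 bead fluorescence after subtracting the streptavidin-only scavenger bead signal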
Target sequence (Q99759 whole entry, looked up, the tested form may be a part): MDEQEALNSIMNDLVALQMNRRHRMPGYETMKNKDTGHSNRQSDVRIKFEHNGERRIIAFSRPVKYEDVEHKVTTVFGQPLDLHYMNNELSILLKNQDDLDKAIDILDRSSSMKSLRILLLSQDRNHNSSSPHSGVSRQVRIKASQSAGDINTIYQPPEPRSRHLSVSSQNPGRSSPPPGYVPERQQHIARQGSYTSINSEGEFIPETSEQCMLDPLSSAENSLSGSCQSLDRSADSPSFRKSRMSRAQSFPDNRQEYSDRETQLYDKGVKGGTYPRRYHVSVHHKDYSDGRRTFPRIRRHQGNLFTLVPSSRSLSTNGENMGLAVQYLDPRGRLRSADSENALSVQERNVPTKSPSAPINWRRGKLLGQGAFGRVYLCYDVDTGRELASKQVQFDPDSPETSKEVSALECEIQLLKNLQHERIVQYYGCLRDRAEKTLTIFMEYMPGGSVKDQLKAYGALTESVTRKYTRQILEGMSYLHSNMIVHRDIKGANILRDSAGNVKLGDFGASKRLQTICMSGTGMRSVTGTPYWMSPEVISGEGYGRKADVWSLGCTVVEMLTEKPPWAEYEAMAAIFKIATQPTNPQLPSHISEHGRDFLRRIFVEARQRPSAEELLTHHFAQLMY
T cruzi repl: blocks replication of Trypanosoma cruzi; T. cruzi beta-gal in NIH3T3, luminescence, 90 h; inhibition, % (no concentration beside the values); hit rate 1.4% among 300,000; AID 1885;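 active = mean inhibition across valid replicates above about 55%, limit read from the data; inconclusive = mean below that limit but half or more replicates reach it; inactive = mean below it, under half of replicates reach it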;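 note: signal also drops with host cell toxicity which is not excluded here; 0% = plate median of DMSO wells and 100% = zero luminescence signal; higher percent means less beta-gal luminescence so fewer parasites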
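System: mouse NIH/3T3 fibroblasts infected with β-gal-expressing T. cruzi Tulahuen C4 / Input: NIH/3T3 cells, 5,000 per well / Buffer or medium: Low-serum DMEM with 2% FBS / Probe or stimulus: 5000 reporter trypomastigotes per well / Schedule: ≥90 h infection period, 3 h prior cell attachment / Measured by: GalScreen luminescence, 60 min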
NS3 helicase inh: HCV NS3 helicase inhibition; NS3 helicase DNA unwinding, Cy5 molecular beacon fluorescence; inhibition, % at 10.9 µM; hit rate 0.56% among 290,000;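 active = inhibition above the mean of all tested compounds plus 3 SD, set per campaign, cut at about 35% in these data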;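 note: 0% = DMSO wells and 100% = thioflavine S control wells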
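System: Hepatitis C virus NS3 helicase domain fragment enzyme | Reagent: Annealed dual-labelled DNA beacon duplex, ATP-started | Compound dosing: 10.9 µM single point, 0.8% DMSO | Incubation: 1 h reaction at 25 °C, ATP-initiated | Technique: Cy5 fluorescence | Evaluation: Percent inhibition from t60/t0 fluorescence ratio | Benchmarks: Low DMSO, high thioflavine S at 110 µM | Replication: Singlicate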
MEKK2mut PB1 HTS: signal of MEK5 binding to mutant human MEKK2 PB1 domain; bead flow cytometry, Alexa488-MEK5 binding to MEKK2 mutant; percent response, % at 10 µM; hit rate 0.35% among 290,000; AID 1530; in the data active = percent response above about 24%, passing the limit was not always enough
FID counter: displaces DNA intercalator in HCV helicase counter-screen. DNA fluorescent intercalator displacement, fluorescence. inhibition, % at 7.9 µM. hit rate 0.17% among 290,000; in the data active = inhibition above about 37%;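 note: 0% = vehicle and 100% = reference compound; higher means more ethidium bromide displaced from hairpin DNA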
MEKK2wt PB1 HTS: raises or lowers MEK5 binding to wildtype human MEKK2 PB1 domain | hit rate 1.1% among 290,000 | AID 1531 | binding response (% of control), % at 10 µM | bead flow cytometry, Alexa488-MEK5 binding to MEKK2 WT; actives lie on both sides; in the data active = binding response below about 67% or above about 130%; inconclusive = no clear call, values can overlap the other calls; inactive = in between
MEKK2wt confirm: raises or lowers MEK5 binding to wildtype human MEKK2, retest. AID 1892. binding response (% of control), % at 10 µM. hit rate 2.4% among 5,900. shares compounds with MEKK3 PB1 HTS. bead flow cytometry, Alexa488-MEK5 binding to MEKK2 WT; actives lie on both sides; in the data active = binding response below about 16% or above about 210%; inactive = in between
MEKK2mut confirm: signal of MEK5 binding to mutant human MEKK2, retest; bead flow cytometry, Alexa488-MEK5 binding to MEKK2 mutant; percent response, % at 10 µM; shares compounds with MEKK3 PB1 HTS; AID 1893; hit rate 2% among 5,900; in the data active = percent response mostly above about 71%, no sharp cut-off; inactive = mostly below about 38%;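 note: higher means compound restores mutant binding toward wildtype level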
MEKK3 confirm: confirmation of inhibitors of MEK5 binding to human MEKK3 | hit rate 1.8% among 5,900 | AID 1894 | shares compounds with MEKK3 PB1 HTS | binding response (% of control), % at 10 µM | bead flow cytometry, Alexa488-MEK5 binding to MEKK3; active compounds read low;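 active = binding response below 72% of control, or above a set upper limit, though filed actives all read lower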;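 note: 100% = DMSO only wells and 0% = binding blocked by excess unlabeled MEK5; lower values mean stronger disruption of MEK5 binding to MEKK3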
* marks the source's active call; other numbers are inactive results; ? = inconclusive; / = no result shown; [ ] = another dose, or the depositor's remark. Shown are actives, neighbours in structure and some others; about 4.1% of the full set was active somewhere.

SMILES	MEKK3 PB1 HTS	T cruzi repl	NS3 helicase inh	MEKK2mut PB1 HTS	FID counter	MEKK2wt PB1 HTS	MEKK2wt confirm	MEKK2mut confirm	MEKK3 confirm
Cn1ccnc1SCC(=O)Nc1ccc(F)c([N+](=O)[O-])c1	101	4	10	7	2	104	/	/	/
CCCC(=O)N1N=C(c2ccccc2)CC1c1cn(C)c2ccccc12 (stereo not drawn)	134*	-4	-1	3	-18	107	100	-4	100
CC(Cc1n[nH]c(=S)n1N)c1ccccc1 (stereo not drawn)	107	-1	3	11	-10	110	/	/	/
CN1CCc2c1nc1ccccc1c2N (tested in a mixture with another compound)	107	5	4	6	-3	107	/	/	/
COc1cc2nc(/C=C/c3ccc(N(C)C)cc3)sc2cc1SC	89	/	6	32	-4	33*[inhibitor]	86	-13	93
Fc1ccc(CSc2nnc3ccc(-c4ccncc4)nn23)cc1	127	16	12	190*	-7	115	97	-2	101
Cc1ccc2cc(C3CC(c4ccco4)=NN3S(C)(=O)=O)c(Cl)nc2c1 (stereo not drawn)	83	-5	33	-11	-12	79	/	/	/
Cc1ccc(-c2nnc(N3CC(C)OC(C)C3)c3ccccc23)cc1 (stereo not drawn)	101	33	-4	-1	-41	102	/	/	/
COc1ccc(CN2CCN(C)CC2)cc1OCc1ccccc1	69*[inhibitor]	51	-2	-9	17	82	108	7	108
CC(=O)N1CCN(c2c(F)c(F)c(C(F)(F)F)c(F)c2F)CC1	105	-11	4	3	9	99	/	/	/
COc1cccc(Nc2nc3ccccc3n3nnnc23)c1	2.0*[inhibitor]	7	16	-14	1	3.0*[inhibitor]	104	-1	100
COc1cc(O)c(C(CC(=O)N2CCCC(C)C2)c2ccc3c(c2)OCO3)c(OC)c1 (stereo not drawn)	121	-2	/	2	/	142*	104	1	98
C=CCN(Cc1cn(C)nc1-c1cccc(Cl)c1)C1CCS(=O)(=O)C1 (stereo not drawn)	105	/	-4	3	-13	107	/	/	/
Cc1cccc2c1-c1sc(C(=O)Nc3ccccc3N3CCN(C)CC3)cc1CO2	103	28	-76	4	13	162*	198	46	111
O=c1c([N+](=O)[O-])c(N2CCCCCC2)c2ccccc2n1-c1ccccc1	49*[inhibitor]	11	14	/	-5	/	101	1	105
CC(=O)N1c2ccc(S(=O)(=O)NCC3CCC(C(=O)Nc4cc(C)ccn4)CC3)cc2CC1C (stereo not drawn)	104	-2	7	7	-37	104	/	/	/
COc1ccc(-c2nc(NC(=O)Cn3c(=O)oc4ccccc43)sc2C)cc1	143*	13	6	1	-7	112	101	1	108
CCC(=O)/C=C1/Sc2ccccc2N1CC	112	9	-4	19	-8	92	/	/	/
CC(=O)c1nc(N2C(=O)CC(Cc3ccccc3)C2=O)sc1C (stereo not drawn)	125	-6	1	0	-15	104	/	/	/
CCCCN1C(=O)/C(=C/C=C2\Oc3ccccc3N2CC)SC1=S	69*[inhibitor]	12	5	-13	-3	35*[inhibitor]	40	-38	79
COC(=O)c1cc(N=Nc2c(C)[nH]c3ccccc23)cc(C(=O)OC)c1	95	-42	13	-15	1	95	/	/	/
CSc1cccc(NC(=S)N(CCCN2CCCC2)Cc2cccn2Cc2ccc(Cl)cc2)c1	113	56*	-95	94*	23	270*	245*	77*	111
OC1(c2ccc(Cl)cc2)CCN(Cc2c[nH]c3ccccc23)CC1	113	30	/	12	/	151*	130	11	103
CCCN1CCC(NC(=O)C2CC=CCC2C(=O)O)CC1 (stereo not drawn)	102	-5	22	3	-8	104	/	/	/
Cc1ccc(S(=O)(=O)N[C@H](C(=O)N2CCC(C(=O)N[C@@H](CCC(N)=O)C(=O)O)CC2)C(C)C)cc1	104	3	-3	6	-9	107	/	/	/
SMILES	MEKK3 PB1 HTS	T cruzi repl	NS3 helicase inh	MEKK2mut PB1 HTS	FID counter	MEKK2wt PB1 HTS	MEKK2wt confirm	MEKK2mut confirm	MEKK3 confirm
COc1ccc(N2CC(C(=O)N(C)CC(=O)Nc3ccc(Cl)c(C(F)(F)F)c3)CC2=O)c(OC)c1 (stereo not drawn)	/	-18	/	/	/	/	/	/	/
O=C(Nc1ccccc1)c1cccc(N2CCCC2=O)c1	61*[inhibitor]	-7	1	-16	-5	77	107	13	110
CCN(CC)CCNc1nc(-c2ccco2)c2c(c1C#N)CC(C)(C)OC2	101	45	-4	0	15	105	/	/	/
O=C(Nc1nc2ccccc2[nH]1)c1ccccc1	13*[inhibitor]	9	2	-23	-3	21*[inhibitor]	103	1	102
CC[C@@H](C)[C@H](NC(=O)Cc1c(C)c2cc3c(C)coc3c(C)c2oc1=O)C(=O)O	109	-16	17	10	-28	106	/	/	/
O=C(NCCN1CCN(Cc2ccccc2)CC1)Nc1cc(Cl)cc(Cl)c1	106	30	-36	34	15	139*	144	31	108
CN(C)Cc1c(-c2ccc(Cl)cc2)nc2ccc(Cl)cn12	99	17	-1	-6	4	94	/	/	/
O=C(NC1CCCCC1)C1CC(=O)N(c2cccc([N+](=O)[O-])c2)C1 (stereo not drawn)	100	-4	-1	1	0	99	/	/	/
Cc1ccc(S(=O)(=O)N2CCN(CC(=O)N/N=C\c3ccncc3)CC2)cc1	103	4	-6	1	-22	103	/	/	/
C=CCn1c(SCC(=O)N2N=C(c3ccco3)CC2c2ccco2)nnc1-c1ccncc1 (stereo not drawn)	66*[inhibitor]	-11	12	-1	-25	94	113	12	106
CCC(C)NS(=O)(=O)c1ccc(F)c(C(=O)Nc2c(F)cc(F)cc2Br)c1 (stereo not drawn)	90	-17	11	-11	-19	88	/	/	/
CC(C)OC(=O)C(NC(=O)c1ccccc1)=C1CCCCC1	122*	1	6	6	0	113	96	0	102
